The results in this text go back to ChEMBL document CHEMBL1158114, “Acetylated flavanone glycosides from the rhizomes of Cyclosorus acuminatus” (2006).

Structures are written as SMILES. Converted amounts (≈) assume the structure as drawn.

What all share (assay type): functional
One assay relates to Escherichia coli. As to the kind of experiment: Antibacterial activity against Escherichia coli ATCC 25922. In a few lines: (§1)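 Twofold serial dilution method; reference laboratory ATCC strains used as test organisms: S. aureus 25923, E. coli 25922, S. pneumoniae 49619, H. influenzae 49247.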
Another assay has as its system Streptococcus pneumoniae. As to the kind of experiment: Antibacterial activity against Streptococcus pneumoniae ATCC 49619. In a few lines:
as §1

The subject of another assay is Staphylococcus aureus. As to the kind of experiment: Antibacterial activity against Staphylococcus aureus ATCC 25923. In a few lines: as §1
Another assay concerns Haemophilus influenzae. The assay is described as follows: Antibacterial activity against Haemophilus influenzae ATCC 49247. In a few lines:
as §1

`CC(=O)OC[C@H]1O[C@@H](O[C@@H]2[C@@H](O)[C@H](C)O[C@@H](Oc3ccc(O)cc3[C@@H]3CC(=O)c4c(O)cc(O)cc4O3)[C@@H]2OC(C)=O)[C@H](OC(C)=O)[C@@H](O)[C@@H]1O`: the MIC in the assay with Escherichia coli came to 64 µg/mL (≈ 88.6 µM); against Streptococcus pneumoniae, 32 µg/mL (≈ 44.3 µM); with Staphylococcus aureus, 128 µg/mL (≈ 177 µM); against Haemophilus influenzae, 32 µg/mL (≈ 44.3 µM).
For the compound `CC(=O)OC[C@H]1O[C@@H](O[C@@H]2[C@@H](O)[C@H](C)O[C@@H](Oc3ccc(O)cc3[C@@H]3CC(=O)c4c(O)cc(O)cc4O3)[C@@H]2OC(C)=O)[C@H](O)[C@@H](O)[C@@H]1OC(C)=O`, the MIC worked out at 64 µg/mL (≈ 88.6 µM) against Escherichia coli, 32 µg/mL (≈ 44.3 µM) in the assay with Streptococcus pneumoniae, 128 µg/mL (≈ 177 µM) against Staphylococcus aureus and 32 µg/mL (≈ 44.3 µM) in the assay with Haemophilus influenzae.
Take `CC(=O)OC[C@H]1O[C@@H](O[C@@H]2[C@@H](O)[C@H](C)O[C@@H](Oc3ccc(O)cc3[C@@H]3CC(=O)c4c(O)cc(O)cc4O3)[C@@H]2OC(C)=O)[C@H](O)[C@@H](OC(C)=O)[C@@H]1O`: the MIC with Escherichia coli is 64 µg/mL (≈ 88.6 µM); with Streptococcus pneumoniae, 32 µg/mL (≈ 44.3 µM); in the assay on Staphylococcus aureus, 128 µg/mL (≈ 177 µM); in the assay with Haemophilus influenzae it was 32 µg/mL (≈ 44.3 µM).
On to `C[C@@H]1O[C@@H](Oc2ccc(O)cc2[C@@H]2CC(=O)c3c(O)cc(O)cc3O2)[C@H](O)[C@H](O[C@@H]2O[C@H](CO)[C@@H](O)[C@H](O)[C@H]2O)[C@H]1O`, for which the MIC against Escherichia coli was found to be 64 µg/mL (≈ 107 µM); against Streptococcus pneumoniae it was 32 µg/mL (≈ 53.6 µM); in the assay with Staphylococcus aureus, 128 µg/mL (≈ 215 µM); against Haemophilus influenzae, 32 µg/mL (≈ 53.6 µM).
As to `CC(=O)OC[C@H]1O[C@@H](O[C@@H]2[C@@H](O)[C@H](C)O[C@@H](Oc3ccc(O)cc3[C@@H]3CC(=O)c4c(O)cc(O)cc4O3)[C@@H]2OC(C)=O)[C@H](O)[C@@H](O)[C@@H]1O`, the MIC in the assay with Escherichia coli stood at 64 µg/mL (≈ 94 µM); against Streptococcus pneumoniae, 32 µg/mL (≈ 47 µM); with Staphylococcus aureus, 128 µg/mL (≈ 188 µM); against Haemophilus influenzae it was 32 µg/mL (≈ 47 µM).
For the compound `CC(=O)O[C@H]1[C@H](Oc2ccc(O)cc2[C@@H]2CC(=O)c3c(O)cc(O)cc3O2)O[C@@H](C)[C@H](O)[C@H]1O[C@@H]1O[C@H](CO)[C@@H](O)[C@H](O)[C@H]1O`, the MIC stood at 64 µg/mL (≈ 100 µM) in the assay on Escherichia coli, 32 µg/mL (≈ 50.1 µM) against Streptococcus pneumoniae, 128 µg/mL (≈ 200 µM) with Staphylococcus aureus and 32 µg/mL (≈ 50.1 µM) in the assay with Haemophilus influenzae.
For `CC(=O)OC[C@H]1O[C@@H](O[C@@H]2[C@@H](O)[C@H](C)O[C@@H](Oc3ccc(O)cc3[C@@H]3CC(=O)c4c(O)cc(O)cc4O3)[C@@H]2OC(C)=O)[C@H](O)[C@@H](OC(C)=O)[C@@H]1OC(C)=O`, the MIC with Escherichia coli turned out to be 64 µg/mL (≈ 83.7 µM); against Streptococcus pneumoniae it was 32 µg/mL (≈ 41.8 µM); against Staphylococcus aureus, 128 µg/mL (≈ 167 µM); with Haemophilus influenzae it was 32 µg/mL (≈ 41.8 µM).
For the compound `CC[C@H]1OC(=O)[C@H](C)[C@@H](O[C@H]2C[C@@](C)(OC)[C@@H](O)[C@H](C)O2)[C@H](C)[C@@H](O[C@@H]2O[C@H](C)C[C@H](N(C)C)[C@H]2O)[C@](C)(O)C[C@@H](C)CN(C)[C@H](C)[C@@H](O)[C@]1(C)O` [AZITHROMYCIN], the MIC in the assay on Escherichia coli turned out to be 0.5 µg/mL (≈ 0.668 µM); in the assay with Streptococcus pneumoniae it was 4 µg/mL (≈ 5.34 µM); against Staphylococcus aureus, 0.5 µg/mL (≈ 0.668 µM); in the assay with Haemophilus influenzae it was 8 µg/mL (≈ 10.7 µM).
Regarding `CC[C@H]1OC(=O)[C@H](C)[C@@H](O[C@H]2C[C@@](C)(OC)[C@@H](O)[C@H](C)O2)[C@H](C)[C@@H](O[C@@H]2O[C@H](C)C[C@H](N(C)C)[C@H]2O)[C@](C)(O)C[C@@H](C)C(=O)[C@H](C)[C@@H](O)[C@]1(C)O` [ERYTHROMYCIN], the MIC was 0.25 µg/mL (≈ 0.341 µM) in the assay with Escherichia coli, 64 µg/mL (≈ 87.2 µM) with Streptococcus pneumoniae, 0.25 µg/mL (≈ 0.341 µM) in the assay with Staphylococcus aureus and 64 µg/mL (≈ 87.2 µM) against Haemophilus influenzae.
